Source: ChEMBL document CHEMBL4007382 (Eur J Med Chem, 2017)

What was measured:
Mus musculus [1] = assay: Cardiotoxicity in Kunming mouse assessed as change in heart rate at 20 mg/kg, ip measured after 7 mins by electrocardiogram (reference value: -25.9 +/- 22.08); type: toxicity, organism-based; conditions: in vivo
Mus musculus [2] = assay: Cardiotoxicity in Kunming mouse assessed as change in heart rate at 20 mg/kg, ip measured after 32 mins by electrocardiogram (reference value: -43.48 +/- 20.81); type: toxicity, organism-based; conditions: in vivo
Mus musculus [3] = assay: Cardiotoxicity in Kunming mouse assessed as change in heart rate at 20 mg/kg, ip measured after 23 mins by electrocardiogram (reference value: -44.9 +/- 14.57); type: toxicity, organism-based; conditions: in vivo
Mus musculus [4] = assay: Cardiotoxicity in Kunming mouse assessed as change in heart rate at 20 mg/kg, ip measured after 19 mins by electrocardiogram (reference value: -38.67 +/- 13.91); type: toxicity, organism-based; conditions: in vivo
Mus musculus [5] = assay: Cardiotoxicity in Kunming mouse assessed as change in heart rate at 20 mg/kg, ip measured after 20 mins by electrocardiogram (reference value: -40.16 +/- 13.12); type: toxicity, organism-based; conditions: in vivo
Mus musculus [6] = assay: Cardiotoxicity in Kunming mouse assessed as change in heart rate at 20 mg/kg, ip measured after 30 mins by electrocardiogram (reference value: -43.78 +/- 22.71); type: toxicity, organism-based; conditions: in vivo, 0.5 h
Mus musculus [7] = assay: Cardiotoxicity in Kunming mouse assessed as change in heart rate at 20 mg/kg, ip measured after 24 mins by electrocardiogram (reference value: -44.48 +/- 12.38); type: toxicity, organism-based; conditions: in vivo, 0.4 h
Mus musculus [8] = assay: Cardiotoxicity in Kunming mouse assessed as change in heart rate at 20 mg/kg, ip measured after 10 mins by electrocardiogram (reference value: -34.85 +/- 19.78); type: toxicity, organism-based; conditions: in vivo
Mus musculus [9] = assay: Cardiotoxicity in Kunming mouse assessed as change in heart rate at 20 mg/kg, ip measured after 31 mins by electrocardiogram (reference value: -42.8 +/- 29.79); type: toxicity, organism-based; conditions: in vivo
Acetylcholinesterase [10] = target: Acetylcholinesterase (Electrophorus electricus, UniProt O42275); assay: Inhibition of electric eel AChE using S-acetylthiocholine iodide as substrate preincubated for 60 mins followed by substrate addition measured after 5 mins by Ellman's method
Mus musculus [11] = assay: Cardiotoxicity in Kunming mouse assessed as change in heart rate at 20 mg/kg, ip measured after 18 mins by electrocardiogram (reference value: -37.61 +/- 15); type: toxicity, organism-based; conditions: in vivo, 0.3 h
Mus musculus [12] = assay: Cardiotoxicity in Kunming mouse assessed as change in heart rate at 20 mg/kg, ip measured after 26 mins by electrocardiogram (reference value: -46.48 +/- 17.52); type: toxicity, organism-based; conditions: in vivo
Mus musculus [13] = assay: Cardiotoxicity in Kunming mouse assessed as change in heart rate at 20 mg/kg, ip measured after 5 mins by electrocardiogram (reference value: -14.06 +/- 24.25); type: toxicity, organism-based; conditions: in vivo
Mus musculus [14] = assay: Cardiotoxicity in Kunming mouse assessed as change in heart rate at 20 mg/kg, ip measured after 11 mins by electrocardiogram (reference value: -35.4 +/- 11.4); type: toxicity, organism-based; conditions: in vivo
Mus musculus [15] = assay: Cardiotoxicity in Kunming mouse assessed as change in heart rate at 20 mg/kg, ip measured after 6 mins by electrocardiogram (reference value: -19.47 +/- 22.55); type: toxicity, organism-based; conditions: in vivo, 0.1 h
Acetylcholinesterase [16] = target: Acetylcholinesterase (Homo sapiens, UniProt P22303); assay: Inhibition of human blood AChE using acetylthiocholine as substrate
Cholinesterase = Cholinesterase (Homo sapiens, UniProt P06276); assay: Inhibition of human blood BuChE using butyrylthiocholine as substrate
Procedure, shortened: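 Source was plasma from heparinised blood of one healthy donor, centrifuged at 1000 × g for 20 min at 25°C, stored at -80°C and diluted 150X. Ellman assay at pH 8 and 37°C with 60 min preincubation and seven inhibitor concentrations in water, 5×10^-8 to 5×10^-10 M. Triplicates.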

Acetylcholinesterase (Electrophorus electricus, UniProt O42275), sequence (O42275 whole entry): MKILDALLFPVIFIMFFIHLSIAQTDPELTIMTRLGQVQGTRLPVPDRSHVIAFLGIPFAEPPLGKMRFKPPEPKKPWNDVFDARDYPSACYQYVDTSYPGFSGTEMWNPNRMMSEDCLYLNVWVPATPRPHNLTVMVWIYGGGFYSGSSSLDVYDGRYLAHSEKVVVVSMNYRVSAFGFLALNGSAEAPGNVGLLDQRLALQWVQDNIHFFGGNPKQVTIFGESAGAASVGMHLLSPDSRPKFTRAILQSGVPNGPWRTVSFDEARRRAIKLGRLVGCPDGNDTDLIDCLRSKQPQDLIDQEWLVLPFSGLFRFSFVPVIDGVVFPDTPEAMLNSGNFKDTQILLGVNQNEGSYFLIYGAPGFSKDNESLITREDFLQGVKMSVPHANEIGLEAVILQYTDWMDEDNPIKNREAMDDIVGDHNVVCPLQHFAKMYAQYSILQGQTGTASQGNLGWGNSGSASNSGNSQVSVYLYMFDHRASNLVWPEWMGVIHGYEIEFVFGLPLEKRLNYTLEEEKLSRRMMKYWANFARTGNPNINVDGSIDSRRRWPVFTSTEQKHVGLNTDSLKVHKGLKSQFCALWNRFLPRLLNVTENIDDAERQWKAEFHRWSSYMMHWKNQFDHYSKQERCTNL
Cholinesterase, sequence (P06276 whole entry): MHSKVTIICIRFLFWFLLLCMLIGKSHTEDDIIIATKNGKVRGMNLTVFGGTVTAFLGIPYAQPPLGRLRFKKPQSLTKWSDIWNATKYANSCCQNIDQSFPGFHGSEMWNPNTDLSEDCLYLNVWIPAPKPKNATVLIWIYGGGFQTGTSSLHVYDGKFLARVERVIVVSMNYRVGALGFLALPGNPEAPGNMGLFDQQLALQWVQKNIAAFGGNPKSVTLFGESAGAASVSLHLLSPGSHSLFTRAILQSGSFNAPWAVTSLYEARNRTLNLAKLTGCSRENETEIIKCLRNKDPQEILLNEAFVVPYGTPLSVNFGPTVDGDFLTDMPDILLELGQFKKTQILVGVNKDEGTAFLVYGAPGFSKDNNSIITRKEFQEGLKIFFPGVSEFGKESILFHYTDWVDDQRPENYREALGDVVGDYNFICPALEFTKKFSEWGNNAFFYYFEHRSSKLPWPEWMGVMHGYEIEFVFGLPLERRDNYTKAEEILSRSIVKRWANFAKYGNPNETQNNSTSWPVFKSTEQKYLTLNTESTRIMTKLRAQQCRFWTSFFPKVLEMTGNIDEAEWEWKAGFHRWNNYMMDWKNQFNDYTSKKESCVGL
Acetylcholinesterase (Homo sapiens, UniProt P22303), sequence (P22303 whole entry): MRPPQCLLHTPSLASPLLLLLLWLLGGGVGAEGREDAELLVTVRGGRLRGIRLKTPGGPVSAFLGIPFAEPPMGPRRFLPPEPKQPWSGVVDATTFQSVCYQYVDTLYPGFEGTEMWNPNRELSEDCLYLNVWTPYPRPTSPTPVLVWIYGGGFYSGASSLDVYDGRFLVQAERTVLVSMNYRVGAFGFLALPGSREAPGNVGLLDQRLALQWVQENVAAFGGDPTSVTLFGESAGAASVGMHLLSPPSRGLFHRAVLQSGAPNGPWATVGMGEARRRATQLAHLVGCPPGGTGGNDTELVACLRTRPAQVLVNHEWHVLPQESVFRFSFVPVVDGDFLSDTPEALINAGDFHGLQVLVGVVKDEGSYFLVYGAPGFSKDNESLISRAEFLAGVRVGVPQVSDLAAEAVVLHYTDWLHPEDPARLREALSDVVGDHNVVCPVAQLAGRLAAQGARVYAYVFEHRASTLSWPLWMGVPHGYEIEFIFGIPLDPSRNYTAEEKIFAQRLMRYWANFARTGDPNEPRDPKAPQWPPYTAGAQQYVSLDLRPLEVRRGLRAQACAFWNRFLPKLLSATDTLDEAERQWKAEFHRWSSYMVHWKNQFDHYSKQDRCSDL

## CCN(C)C(=O)Oc1cc(OC(=O)N(C)CC)cc(C(O)CNC(C)(C)CC)c1.Cl (configuration not stated)
Mus musculus [1]
  Activity: -3.03 bpm
Mus musculus [2]
  Activity: -1.37 bpm
Mus musculus [3]
  Activity: 0.52 bpm
Mus musculus [4]
  Activity: 2.88 bpm
Mus musculus [5]
  Activity: 0.13 bpm
Mus musculus [6]
  Activity: -1.5 bpm
Mus musculus [7]
  Activity: 3.13 bpm
Mus musculus [8]
  Activity: -6.25 bpm
Mus musculus [9]
  Activity: 1.28 bpm
Acetylcholinesterase [10]
  IC50: > 100 µM
Mus musculus [11]
  Activity: 5.47 bpm
Mus musculus [12]
  Activity: -0.88 bpm
Mus musculus [13]
  Activity: 0.25 bpm
Mus musculus [14]
  Activity: -8.17 bpm
Mus musculus [15]
  Activity: -1.48 bpm

## CCC(C)(C)NCC(O)c1cc(OC(=O)N(C)C)cc(OC(=O)N(C)C)c1.Cl (configuration not stated)
Mus musculus [1]
  Activity: -33.53 bpm
Mus musculus [2]
  Activity: -36.77 bpm
Mus musculus [3]
  Activity: -41.98 bpm
Mus musculus [4]
  Activity: -41.43 bpm
Mus musculus [5]
  Activity: -40.62 bpm
Mus musculus [6]
  Activity: -36.5 bpm
Mus musculus [7]
  Activity: -42.92 bpm
Mus musculus [8]
  Activity: -40.41 bpm
Mus musculus [9]
  Activity: -37.65 bpm
Acetylcholinesterase [10]
  IC50: > 100 µM
Mus musculus [11]
  Activity: -38.45 bpm
Mus musculus [12]
  Activity: -42.44 bpm
Mus musculus [13]
  Activity: -28.9 bpm
Mus musculus [14]
  Activity: -42.6 bpm
Mus musculus [15]
  Activity: -31.29 bpm

## CN(C)C(=O)Oc1cc(OC(=O)N(C)C)cc(C(O)CNC(C)(C)C)c1 (configuration not stated) [BAMBUTEROL]
Mus musculus [1]
  Activity: 16.59 bpm
Acetylcholinesterase [16]
  IC50: 30 µM
Mus musculus [2]
  Activity: -2.09 bpm
Mus musculus [3]
  Activity: 48.77 bpm
Mus musculus [4]
  Activity: 38.36 bpm
Mus musculus [5]
  Activity: 34.4 bpm
Mus musculus [6]
  Activity: -20.41 bpm
Mus musculus [7]
  Activity: 29.39 bpm
Mus musculus [8]
  Activity: -0.24 bpm
Mus musculus [9]
  Activity: -13.49 bpm
Acetylcholinesterase [10]
  IC50: > 100 µM
Mus musculus [11]
  Activity: 32.35 bpm
Mus musculus [12]
  Activity: 11.92 bpm
Mus musculus [13]
  Activity: 17.67 bpm
Mus musculus [14]
  Activity: 5.19 bpm
Mus musculus [15]
  Activity: 16.63 bpm
Cholinesterase
  IC50: 0.003 µM
